L929 necroptosis: L929 zVAD cell death inhibition | L929 zVAD necroptosis rescue, ATP luminescence, 24 h; with zVAD 60 µM | actives 0.38% (n = 220,000) | viability rescue, % at 10 µM;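 active = activation, scaled between plate controls, above about 75%, limit read from the data; inactive = activation under that limit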
Mdm2 ligase inh: Mdm2 E3 ligase (human) inhibition; Q00987; cell-based MDM2 ubiquitination luciferase reporter, 2 h; 0 = plate control, 100 = twice control, blank-subtracted; signal enhancement, % at 5 µM; actives 0.11% (n = 210,000); AID 1230;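 active = signal enhancement of 30% or more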;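 also: luminescence tracks abundance of the self-degrading MDM2-luciferase fusion protein; higher signal means inhibition of MDM2 E3 ligase activity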
Target sequence (Q00987 whole entry, looked up, the tested form may be a part): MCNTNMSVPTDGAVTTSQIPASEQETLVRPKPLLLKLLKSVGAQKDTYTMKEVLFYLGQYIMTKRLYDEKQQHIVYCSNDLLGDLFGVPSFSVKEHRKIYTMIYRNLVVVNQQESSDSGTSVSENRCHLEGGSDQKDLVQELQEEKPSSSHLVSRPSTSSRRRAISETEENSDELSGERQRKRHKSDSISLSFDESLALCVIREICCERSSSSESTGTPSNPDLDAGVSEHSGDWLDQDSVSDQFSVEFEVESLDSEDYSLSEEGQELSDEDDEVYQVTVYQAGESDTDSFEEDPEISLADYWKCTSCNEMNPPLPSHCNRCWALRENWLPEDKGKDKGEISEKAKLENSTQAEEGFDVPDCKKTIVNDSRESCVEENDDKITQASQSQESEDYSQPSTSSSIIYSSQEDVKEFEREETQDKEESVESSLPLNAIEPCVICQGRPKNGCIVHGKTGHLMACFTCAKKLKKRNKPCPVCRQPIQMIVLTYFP
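Assay system: stable mammalian line carrying autodegrading MDM2–luciferase fusion reporter; amount: 2000 cells seeded into each well; buffer or medium: DMEM; benchmarks: plate control and blank wells; signal: luciferase luminescence; timing: 2 h compound exposure at 37 °C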
B2AR ag: agonists of human beta-2 adrenergic receptor inducing internalization | P07550 | Am2.2-beta2AR cells, FAP receptor internalization, flow cytometry | response, % (test concentration not listed) | actives 0.43% (n = 340,000);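 active = response above a set limit, near 3 SD of response in nonfluorescent compounds, cut at about 42% in these data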
Dynein cargo inh: dynein cargo transport inhibition. AID 1381. 3617.4 mouse cells, GR-EGFP nuclear translocation imaging; test concentration mostly 20 µM; stimulated with dexamethasone, 1 µM; hits give low values. actives 0.47% (n = 220,000). z-score, hits read low;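 active = plate z-score of nuclear minus cytoplasmic receptor signal below a set negative limit, without overly bright fluorescence or cell loss, cut at about -3.5 in these data, passing the limit was not always enough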;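 also: z-score of nuclear minus cytoplasmic ring GR-EGFP intensity difference per well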
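Buffer or medium: Induction medium lacking tetracycline, stripped serum | Also added: Dexamethasone agonist, 1.0 µM final, for 30 min | Timing: 48 h induction, 1 h compound, 30 min dex at 37 °C | Detection: Formaldehyde fixation, Hoechst nuclear stain, 10x automated fluorescence imaging | Measure: Nuclear versus cytoplasmic GR-EGFP signal, averaged per well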
TNF necrop inh: blocks TNF-alpha induced death of Jurkat FADD-/- cells. Jurkat FADD-/- TNF necroptosis rescue, ATP luminescence, 24 h; 0 = TNF only, 100 = no-TNF cells. activation (protection from cell death), % at 10 µM. actives 0.068% (n = 220,000);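 active = activation, meaning protection from cell death, of at least 50% relative to plate controls; inactive = activation below 50%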;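 also: necroptosis triggered by 40 ng/mL TNF-alpha added together with compound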
Each line names hits and unclear results; the compound was inactive in the other large screens; ! = not confirmed by another sample. Hits are enriched below; roughly 0.97% of the tested compounds scored in any of these assays.

O=C(C=Cc1cccc(O)c1)c1ccccc1O	B2AR ag 56 (no result: L929 necroptosis, Mdm2 ligase inh, Dynein cargo inh, TNF necrop inh)
COc1cc(C2SCC(=O)N2CCc2ccc(OC)c(OC)c2)ccc1O (stereo unspecified)	none
NS(=O)(=O)c1ccc(N/N=C/c2cn(-c3ccccc3)nc2-c2ccccc2)c([N+](=O)[O-])c1	B2AR ag 81
CCCCNc1n[n+](C)c(-c2cccc(C)c2)s1	Mdm2 ligase inh 35 (no result: B2AR ag)
Cc1ccsc1/C=N/NC(=O)C(=O)NCC(C)C	none
COc1ccc(N(CC(=O)N/N=C(\C)c2cccs2)S(=O)(=O)c2ccccc2)cc1Cl	none (no result: B2AR ag)
Nc1c(-c2ccccc2Cl)cnn1-c1cccc([N+](=O)[O-])c1	none
O=C(/C=C/c1cc[n+](CC(=O)c2ccc3cccc4c3c2CC4)cc1)c1ccc2cccc3c2c1CC3	B2AR ag 74
C#CCOCCOCCOCCNc1nc(N2CCN(C(=O)CCCCCCCCCCNC(=O)[C@H]([C@@H](C)CC)n3cc(CCCCN=C(N)N)nn3)CC2)nc(N2CCN(C(=O)CCCCCCCCCCNC(=O)[C@H](CO)n3cc(CCCCCN)nn3)CC2)n1	B2AR ag 52 (no result: L929 necroptosis, Mdm2 ligase inh, Dynein cargo inh, TNF necrop inh)
O=C(/C=C/c1ccc2c(c1)OCO2)NCCSCc1cccc(Cl)c1	B2AR ag 44
O=C(CN1CCN(c2ncccn2)CC1)NCc1ccccc1	Mdm2 ligase inh 103.2
CCOC(=O)CC(=O)CSc1nc2sc(C)cc2c(=O)n1Cc1ccco1	none
Oc1[nH]c2ccccc2c1N=NC(=S)N1CCOCC1	Mdm2 ligase inh 31.3
O=C(Oc1ccccc1/C=C\C(=O)c1cc2ccccc2o1)c1ccccc1	none
COc1ccc(CN(C(=O)CCC(=O)N2CCCCC2)c2nccs2)cc1OC	none
C[N+]1(C2CCC3CCCC2C3O)CCCCC1 (stereo unspecified)	none
COc1ccc(C(=O)/C=C/C(=O)N(Cc2ccc(F)cc2)C(C(=O)NC2CCCCC2)c2ccncc2)c(O)c1 (stereo unspecified)	none
O=C(N/N=C1\C/C(=N\NC(=O)c2ccncc2)c2ccccc21)c1ccncc1	none
c1cnc(N2CCN(c3nc4ccccc4n4cnnc34)CC2)nc1	none
CC(=O)Nc1cccc(C(=O)/C=C/c2ccc(Br)cc2)c1	B2AR ag 67
O=c1c2c3nc4ccccc4nc3n(-c3ccc4c(c3)OCCO4)c2ncn1C1CCCC1	B2AR ag 53 (no result: L929 necroptosis, Mdm2 ligase inh, Dynein cargo inh, TNF necrop inh)
CC(C)(C=O)C1=CC(=O)c2ccccc2C1=O	B2AR ag 66, Dynein cargo inh -3.6
N#CCSc1nc2sc3c(c2c(=O)n1C1CCCCC1)CCCC3	TNF necrop inh 68
Cn1c(=NC(=O)C(C)(C)C)sc2cccc(F)c21	none
Cc1ccc(NC(=O)c2cc(N3C(=O)CCC3=O)ccc2N2CCOCC2)cc1	none
Cc1ccc(NC(=O)CSCc2ccc(F)cc2)cc1	TNF necrop inh 53
Clc1ccc(C2=NNC(=NCc3ccccc3)SC2)cc1	TNF necrop inh 56
Cc1nn(-c2ccccc2)c(C)c1/C=N/NC(=O)c1cc(-c2ccccc2)n[nH]1	B2AR ag 68.2
C#CCOCCOCCOCCNc1nc(N2CCN(C(=O)CCCCCCCCCCNC(=O)[C@H](CO)n3cc(CCCSC)nn3)CC2)nc(N2CCN(C(=O)CCCCCCCCCCNC(=O)[C@H](CCCN=C(N)N)n3cc(C[C@@H](C)CC)nn3)CC2)n1	B2AR ag 89 (no result: L929 necroptosis, Mdm2 ligase inh, Dynein cargo inh, TNF necrop inh)
COc1cc(/C=N/N=C(N)N)ccc1OCc1ccc(Cl)cc1	none
Cc1onc(-c2ccccc2Cl)c1C(N)=O	none
CCCCc1ccc(NC(=O)CSC2=NN3CCCC(=O)N=C3S2)cc1	B2AR ag 71 (no result: L929 necroptosis, Mdm2 ligase inh, Dynein cargo inh, TNF necrop inh)
CCCCNc1c(-c2cccc(-c3ccc(OC)cc3)c2)nc2ccc(C)cn12	B2AR ag 49.2 (no result: L929 necroptosis, Mdm2 ligase inh, Dynein cargo inh, TNF necrop inh)
Cc1cc(Nc2cccc([N+](=O)[O-])c2)n2c(nc3ccccc32)c1C#N	none
COc1cc(CNC(=O)CCCCCCC(C)C)ccc1O	none (no result: L929 necroptosis, Mdm2 ligase inh, Dynein cargo inh, TNF necrop inh)
CC1=C/C(=N\OS(=O)(=O)c2ccccc2)C(C(C)C)=CC1=O	Dynein cargo inh -4.7
O=C(Cn1cnc2sc3c(c2c1=O)CCCC3)NCC(=O)Nc1ccccc1F	none (no result: L929 necroptosis, Mdm2 ligase inh, Dynein cargo inh, TNF necrop inh)
COc1ccc(Nc2nnc(-c3ccc(N4CCOCC4)c([N+](=O)[O-])c3)c3ccccc23)cc1	L929 necroptosis 82
O=C(/C=C/c1cccnc1)c1ccc(NC(=O)c2cccc(Br)c2)cc1	none
C=CCN1C(=O)/C(=C/c2ccsc2)SC1=S	B2AR ag 44
C=Cc1c(C)c2cc3[nH]c(cc4nc(cc5nc(cc1[nH]2)C(C)=C5CCC(=O)O)C(CCC(=O)O)=C4C)c(C)c3C=C	B2AR ag 45.4! (no result: L929 necroptosis, Mdm2 ligase inh, Dynein cargo inh, TNF necrop inh)
O=[N+]([O-])c1ccc(N/N=C/c2cn(-c3ccccc3)nc2-c2ccccc2)cc1	none
COc1ccc(C(=O)NN(C)c2nc(-c3ccccc3)nnc2C(F)(F)F)cc1	B2AR ag 49.1
Cc1c(C)c2ccc(OCC(=O)Nc3ccc(N4CCC(C)CC4)cc3)cc2oc1=O	none (no result: L929 necroptosis, Mdm2 ligase inh, Dynein cargo inh, TNF necrop inh)
CN(C)CC(CCC(CN(C)C)C(=O)c1ccccc1)C(=O)c1ccccc1 (stereo unspecified)	Dynein cargo inh -5
O=C(NNc1c(Cl)cccc1Cl)C1CCC1	TNF necrop inh 75
COc1cccc(C2=NOC(C(=O)N3CCN(C(=O)c4ccco4)CC3)C2)c1 (stereo unspecified)	L929 necroptosis 77
C#CCOCCOCCOCCNc1nc(N2CCN(C(=O)CCCCCCCCCCNC(=O)[C@@H](CCC(=O)O)n3cc(CCCCCN)nn3)CC2)nc(N2CCN(C(=O)CCCCCCCCCCNC(=O)[C@H]([C@@H](C)CC)n3cc(CCCCCN)nn3)CC2)n1	B2AR ag 52 (no result: L929 necroptosis, Mdm2 ligase inh, Dynein cargo inh, TNF necrop inh)
COc1ccc(N2C(=O)CC(Sc3nc(C)cc(C)c3C#N)C2=O)cc1 (stereo unspecified)	none
COc1ccc(NC(=O)CCNC(=O)C2CCN(S(=O)(=O)c3ccc(F)cc3)CC2)cc1OC	none (no result: L929 necroptosis, Mdm2 ligase inh, Dynein cargo inh, TNF necrop inh)
CN(CC(=O)Nc1ccccc1Br)C(=O)COc1ccc2ccccc2c1	none (no result: L929 necroptosis, Mdm2 ligase inh, Dynein cargo inh, TNF necrop inh)
CC1=NNC(=O)/C1=C\c1cn(-c2ccccc2)nc1-c1cccs1	B2AR ag 106 (no result: L929 necroptosis)
O=C(CCC(=O)c1ccccc1)Nc1cccnc1	none
Cc1ccc(CN2CCSc3sccc3C2=O)cc1	TNF necrop inh 83.3
CSCC[C@H](NC(=O)Nc1ccc(C)cc1)C(=O)O	none
CCC(C)[C@H](NC(=O)OC(C)(C)C)C(=O)N/N=C/C1=Cc2ccccc2OC1 (stereo partly specified)	none
Cc1ccccc1/C=N/Nc1nc2ccccc2[nH]1	none
Cc1nnc(NC(=O)c2ccc(N3CCCC3=O)cc2)s1	none (no result: L929 necroptosis, Mdm2 ligase inh, Dynein cargo inh, TNF necrop inh)
Cc1ccc(S(=O)(=O)N2CCOCC2)cc1C(=O)OCC(=O)NCc1ccccc1	none (no result: L929 necroptosis, Mdm2 ligase inh, Dynein cargo inh, TNF necrop inh)
O=C(Oc1ccc2ccccc2c1Br)N1CCCCCC1	B2AR ag 62.0
COC(=O)/C(=C\c1ccc([N+](=O)[O-])o1)NC(=O)c1ccccc1	B2AR ag 56
COc1cc(C(=O)NCC(c2cccs2)N(C)C)cc(Cl)c1OC(C)C (stereo unspecified)	none
CCn1c(=O)c([N+](=O)[O-])c(NCCN(C)C)c2ccccc21	none
O=C(COc1ccc2ccccc2c1Br)N1CCCCC1	none (no result: L929 necroptosis, Mdm2 ligase inh, Dynein cargo inh, TNF necrop inh)
COc1ccc(Cl)cc1C(=O)Nn1c(C)nc2ccccc2c1=O	none

High-throughput results: PubChem BioAssay, several laboratories
